Lmaj promast – Leishmania major promastigote growth inhibition, primary screen. Leishmania major promastigotes, resazurin fluorescence viability. inhibition, % at 10 µM. 9% of 200,000 active;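 also: promastigotes grown with compound for 44 hours at 28 °C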
WT yeast gro inh – growth inhibition of WT strain, primary screen, mitochondrial fusion inhibitor project, WT and mutant strains, chemical genetic | mitochondrial fusion phenotypic screen | inhibition, % at 10 µM | 2.1% of 190,000 active; in the data active = inhibition above about 58%; tested in S. cerevisiae
G6PDH counter – L. mesenteroides G6PDH inhibitors, counter-screen for G6PDH-coupled screening assays, biochemical, Leuconostoc mesenteroides enzyme | inhibition, % at 5 µM | glucose-6-phosphate dehydrogenase [Leuconostoc mesenteroides] | 0.12% of 200,000 active | Purified L. mesenteroides G6PDH, diaphorase/resazurin coupled fluorescence, 45 min
Diaphorase inh – diaphorase inhibitors and chemical oxidizers, primary screen, counter-screen for diaphorase-coupled primary assays, biochemical, uHTS, resorufin fluorescence | 0.69% of 190,000 active | diaphorase resazurin-to-resorufin fluorescence, NADH, 16 min; bacterial (C. kluyveri) enzyme, not human | inhibition, % at 20 µM;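 active = primary screen inhibition at 20 µM above a set limit, cut at about 50% in these data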
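System: Bacterial diaphorase enzyme (C. kluyveri) | Incubation: 16-min room-temperature incubation before reading | Benchmarks: No-NADH positive control and DMSO neutral control | Measured by: Resorufin fluorescence 544/590 nm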
Diaph act CS – compounds boosting diaphorase resazurin reduction – biochemical, uHTS, resorufin fluorescence, counter-screen for diaphorase-coupled primary assays, primary screen; Diaphorase/resazurin coupled assay, 16 min; hits give high values; 1 = vehicle wells, 0 = NADH-free wells; activation factor at 20 µM; 0.005% of 190,000 active;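 active = diaphorase activity raised at least twofold by the compound at 20 µM; inactive = activation factor below 2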
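Measured by – red resorufin fluorescence at 544/590 nm excitation/emission · Test system – Clostridium kluyveri diaphorase, purified enzyme · Incubation – reaction time 16 min, room temperature · Buffer or medium – 50 mM HEPES pH 7.4 with 4.542 mM MgCl2, 0.005% Tween 20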
A number is an active result; n = inactive; x = no result given. Sampled rows, rich in hits. Any-hit rate of the full collection: about 11%. Rule as the data show it, unless noted: active = inhibition above about 50%; inactive = the rest.

SMILES	Lmaj promast	WT yeast gro inh	G6PDH counter	Diaphorase inh	Diaph act CS
CCCCNCCOCCOc1ccc(Cl)cc1Br	100	n	n	n	n
COC(=O)c1ccc(CSc2nc3c(c(=O)n2-c2ccccc2)SCC3)o1	87	n	n	n	n
CC(C)(C)c1ccccc1OCCOCCN1CCCCCC1	95.5	67.6	n	n	n
COc1ccccc1Oc1ccc2c(c1)C(=O)N(c1ccc(Br)c3cccnc13)C2=O	n	n	n	n	n
COc1ccc(/C(C)=N/Nc2ccc(C(=O)O)cc2)c(OC)c1	52.9	n	n	n	n
CCCN1C2CCCC1CC(NC(=O)c1ccccc1)C2 (configuration not stated)	n	n	n	n	n
O=C(Nc1cccc(C(F)(F)F)c1)c1cccnc1N1CCN(c2ccccc2)CC1	n	n	n	n	n
Cc1ccn2c(C(=O)c3ccc(Cl)cc3)cnc2c1	n	n	n	n	n
O=C(O)C1CCCCC1C(=O)N1CC=C(c2ccccc2)CC1 (configuration not stated)	61	n	n	n	n
COc1ccc(S(=O)(=O)N2CN(Cc3ccco3)c3nc4ccccc4nc32)cc1	n	n	n	n	n
Fc1ccc(/C=N/Nc2ncnc3nc[nH]c23)cc1F	50.1	n	n	n	n
COc1ccc(/C=C2\SC(N3CCc4ccccc4C3)=NC2=O)cc1OC	n	n	n	n	n
CC1(C)COC(c2cc([N+](=O)[O-])ccc2Cl)=N1	n	n	n	n	n
COc1cccc(N/C(C)=C/C(=O)c2ccc(Br)cc2)c1	n	65	n	n	n
COC(=O)c1ccccc1NC(=O)N1c2ccccc2Sc2ccccc21	89.9	n	n	n	n
CC(C)(C)C1CCc2[nH]c3ccccc3c(=O)c2C1 (configuration not stated)	99.6	81.9	n	n	n
CC(=O)N1CCCC(C(=O)c2ccc3c4c(cccc24)CC3)C1 (configuration not stated)	n	n	n	n	n
Brc1ccccc1OCCNCc1ccccc1	n	n	n	n	n
Clc1cccc(COn2c(-c3ccc(Cl)cc3Cl)nc3ncccc32)c1	100.0	67.3	n	n	n
CC1Cc2ccccc2N1CC(=O)NC(=O)NCc1ccco1 (configuration not stated)	97	n	n	n	n
CCc1ccc2c(c1)C(c1ccc(N3CCOCC3)cc1)=NNC(c1ccncc1)=N2	57	68	n	n	n
CCOC(=O)C1CCCN(C(=O)CN2C(=O)/C(=C/c3ccc(OC)cc3)Oc3ccccc32)C1 (configuration not stated)	74	59	n	n	n
CCCCCCNC(=O)CCCCCNS(=O)(=O)c1ccc(OC)cc1	n	n	n	n	n
CCCn1c(N)nc2ccccc21	n	n	n	n	n
Cc1ccc(-c2c[n+](CC(=O)Nc3nc(-c4ccc(F)cc4)cs3)c3n2CCC3)cc1	n	n	n	n	n
SMILES	Lmaj promast	WT yeast gro inh	G6PDH counter	Diaphorase inh	Diaph act CS
Cc1cc(C(=O)CSc2nc(N)cc(=O)[nH]2)c(C)n1-c1ccc(OC(F)F)cc1	98	n	n	n	n
Cc1ccc(-c2nc(SCC(=O)NCCN3C(=O)CSC3=O)[nH]c2-c2ccc(C)cc2)cc1	81	n	n	n	n
CCCC(=O)NC(=S)Nc1cccc(-c2nc3ncccc3o2)c1	n	n	n	n	n
CC(C)CSc1nnc2c(n1)[nH]c1ccccc12	n	n	n	n	n
O=C(CSC1=NC(=O)C(c2ccccc2)C(=O)N1)Nc1ccccc1[N+](=O)[O-] (configuration not stated)	n	n	n	n	n
Cc1nn2c(nc1=O)NNC2(C)C(C)(C)C (configuration not stated)	n	n	n	n	n
O=[N+]([O-])c1ccc(O)c(/C=N/Nc2nc3ccccc3[nH]2)c1	100	n	n	n	n
O=C(NCc1cn(-c2ccccc2)nc1-c1ccc(F)cc1)c1cccc([N+](=O)[O-])c1	81	n	n	n	n
Cc1nn2c(N3CCN(c4ccccn4)CC3)cc(C(C)C)nc2c1-c1ccccc1	n	97	n	n	n
COc1cccc(-c2nc(Cc3ccc(OC)c(OC)c3)no2)c1	n	n	n	n	n
O=C(Nc1cccc(Cl)c1)c1ccc(NCCCN2CCOCC2)c([N+](=O)[O-])c1	99.2	n	n	n	n
CCCn1c(SCC(=O)c2c(C)[nH]c(C)c2C(=O)OCC)nc2ccccc21	64	n	n	n	n
CCOC(=O)C1=C(O)C(=O)N(Cc2ccccc2)CC1	n	n	n	n	n
Cc1cc2nc(C3CCCN(C(=S)Nc4ccccc4C)C3)[nH]c2cc1C (configuration not stated)	n	n	n	n	n
CCOC(=O)C1CCCN(Cc2ccccc2OCC)C1 (configuration not stated)	n	n	n	n	n
CC(=O)Oc1ccc(NC(=O)CSc2ccccc2)cc1	n	n	n	n	n
COc1ccccc1N(CC(O)COc1ccc(C)cc1)S(=O)(=O)c1ccccc1 (configuration not stated)	n	n	n	n	n
Cc1ccc(/C=N/NC(=O)CC2N=C(Cc3ccccc3)NNC2=O)cc1 (configuration not stated)	n	n	x	x	x
Cc1nn(Cc2ccccc2)c(Cl)c1/C=C/C(=O)OCC(=O)N1CCCC1=O	n	n	n	n	n
CC(=O)Nc1cc(C)c(S(C)(=O)=O)c(C)c1	n	n	n	n	n
COc1ccc(/C=C/C(=O)c2cc(F)ccc2OC(=O)c2ccccc2C)cc1OC	59.6	n	n	n	n
Cc1ccc(-c2nnc(OCc3cccnc3)c3ccccc23)cc1	n	n	n	n	n
O=C(C[n+]1cc(-c2ccccc2)n2c1CCCCC2)c1ccc(Br)cc1	99	n	n	n	n
CC(=O)OCC1OC(Nc2cccc(C)c2)C(OC(C)=O)C(OC(C)=O)C1OC(C)=O (configuration not stated)	n	n	n	n	n
CC(=O)Nc1ccc(Nc2c([N+](=O)[O-])c(=O)n(-c3ccccc3)c3ccccc23)cc1	n	n	n	n	n
N#CC1=C(N)Oc2n[nH]c(-c3cccs3)c2C1c1ccsc1 (configuration not stated)	n	n	n	60.2	n
Cc1ccc(S(=O)(=O)N2CCN(c3ccnc4cc(Cl)ccc34)CC2)cc1C	n	69.1	n	n	n
Cc1cc(C(=O)CSc2cccc[n+]2[O-])c(C)n1-c1ccccc1	n	n	n	n	n
Cc1ccsc1/C=N/n1c(-c2ccco2)n[nH]c1=S	n	n	n	n	n
